Assay results taken from PMC4090938 (Molecular cell, 2014).

Assays:
[1] = system: Erk-MAP kinase in Grb2-/- mESCs; assay: Erk-MAP kinase activation; assay type: cell-based, mouse; conditions: SU5402 10 μM
How it was run: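 Grb2-/- mouse ES cells (line described previously) were transfected with Lipofectamine LTX. Constructs were WT or chimeric Grb2 in pCAGGS, driven by a β-actin promoter. Cells were selected with puromycin for 48 h before analysis.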

[2] = target: T1, Ptpn11 (Mus musculus, UniProt P35235); assay: FLAG IP of FLAG-tagged Grb2 constructs compared with Ptpn11 level in cell lysate; assay type: cell-based; conditions: Ptpn11 in FLAG IP versus cell lysate, mESCs; data not shown
T1 sequence (P35235 1-593): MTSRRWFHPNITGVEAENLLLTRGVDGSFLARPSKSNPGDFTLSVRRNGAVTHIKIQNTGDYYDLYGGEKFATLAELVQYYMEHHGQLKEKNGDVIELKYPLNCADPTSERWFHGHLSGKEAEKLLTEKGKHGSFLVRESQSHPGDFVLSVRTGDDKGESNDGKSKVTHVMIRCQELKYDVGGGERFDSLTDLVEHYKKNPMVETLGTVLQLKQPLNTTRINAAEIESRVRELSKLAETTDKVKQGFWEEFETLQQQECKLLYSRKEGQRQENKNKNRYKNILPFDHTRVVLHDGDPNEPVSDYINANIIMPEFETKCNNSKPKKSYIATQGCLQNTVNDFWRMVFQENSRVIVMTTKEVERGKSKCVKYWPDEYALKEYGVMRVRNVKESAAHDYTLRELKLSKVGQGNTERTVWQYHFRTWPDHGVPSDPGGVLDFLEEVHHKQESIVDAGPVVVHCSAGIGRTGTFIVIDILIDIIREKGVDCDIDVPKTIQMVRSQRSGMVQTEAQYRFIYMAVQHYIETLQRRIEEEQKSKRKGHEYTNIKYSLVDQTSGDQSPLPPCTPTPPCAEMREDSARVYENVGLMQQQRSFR

[3] = system: Grb2-/- mESCs; assay: mESC priming; assay type: cell-based, mouse; conditions: Grb2-/- mESCs expressing the construct; Nanog/Dnmt3b expression signature
How it was run: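 Grb2-/- mESCs were transfected (Lipofectamine LTX) with WT or chimeric Grb2 in pCAGGS under a β-actin promoter, then puromycin-selected for 48 h before analysis. Dnmt3b levels were quantified as mean ± standard deviation (n=3). Regular colonies were also immunostained for Nanog and Dnmt3b.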

effect on activation of Erk-MAP kinase by chGrb2(Ptpn11_pY580) or WT Grb2 [1]	Ptpn11 in the cell engaged [2]	Molecule	restoration of mESC priming [3]
blocked	–	Cc1c[nH]c(/C=C2\C(=O)Nc3ccccc32)c1CCC(=O)O [SU5402]	–
–	approximately 20%	WT Grb2: vector-derived FLAG-tagged wild-type Grb2 adaptor protein	reestablished
